Laboratory results from the RNAGym collection of RNA variant scans (doi:10.1038/s41586-018-0170-7).

B1: tRNA (parent)
chain: GUUCCGUUGGCGUAAUGGUAACGCGUCUCCCUCCUAAGGAGAAGACUGCGGGUUCGAGUCCCGUACGGAACG

Variants of: B1
Experiment: yeast fitness, log relative to wild type (ln ratio); higher = fitter; tRNA-Arg(CCU), competitive growth, 37 C, 1 M NaCl
Outline: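 Two independent transformations put a combinatorial tRNA-Arg(CCU) variant library on a HIS3 centromeric plasmid into BY4742 lacking the chromosomal gene. Pools were grown in SC-HIS at 30 °C for 4 generations, then in SC-HIS 1M NaCl at 37 °C for ~6.5 generations (~26.5 h), with three outputs taken per input. Fitness compares a genotype's generations with the wild type's as a natural log ratio. Those generations are OD-scaled log2 output/input frequencies, inverse-variance weighted across replicates, from 125 bp paired-end Illumina counts.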

| Variant | yeast fitness (ln) |
| --- | --- |
| U2G G6A C27U A43C | -0.0726 |
| U2G G6A A43C A69G A70U C71U | -0.364 |
| U2G G6A C27U A43C C46U A70G | -0.145 |
| U2G G6A C27U A43C C46U A70U | -0.119 |
| U2G G6A C66U A69G C71U | -0.217 |
| U2G G6A A70G | -0.114 |
| U2G G6A A70U | -0.0249 |
| U2G G6A C46U C66A A70U C71U | -0.106 |
| U2G G6A A43C C46U C66U A69G A70U | -0.0409 |
| U2G G6A A43C C46U C66U A69G A70G | -0.199 |
| U2G G6A C27U A43C C46U C66U C71U | -0.282 |
| U2G G6A A43C C46U A70U C71U | -0.118 |
| U2G G6A C27U A43C C46U C66A A69G A70U C71U | -0.65 |
| U2G G6U A43C C46U A69G C71U | -0.221 |
| U2G G6A C27U C46U A69G | -0.149 |
| U2G G6A C46U C66A A69G A70U | -0.0517 |
| U2G G6A C27U A43C C66A A69G C71U | -0.379 |
| U2G G6A C46U C66A C71U | -0.134 |
| U2G G6A C27U C66U | -0.0928 |
| U2G G6A C27U C66A | -0.186 |
| U2G G6U A43C C66A A70U C71U | -0.43 |
| U2G G6U A43C C66U A69G A70G | -0.323 |
| U2G G6U A43C C66U A69G A70U | -0.379 |
| U2G G6A C66U A69G A70G C71U | -0.161 |

| Variant | yeast fitness (ln) |
| --- | --- |
| U2G G6U A43C C66A A70G | -0.137 |
| U2G G6U A43C C66A A70U | -0.0132 |
| U2G G6A A43C C66U C71U | -0.388 |
| U2G G6A C66U C71U | -0.134 |
| U2G G6A C27U A69G C71U | -0.268 |
| U2G G6U A43C C66U A69G A70G C71U | -0.411 |
| U2G G6A A43C A70G C71U | -0.18 |
| U2G G6U A43C C46U A69G A70U C71U | -0.426 |
| U2G G6A C27U A69G A70G | -0.193 |
| U2G G6A C27U A69G A70U | -0.151 |
| U2G G6A C27U C66U C71U | -0.238 |
| U2G G6A A43C C46U C66A A69G C71U | -0.341 |
| U2G G6U A43C A69G A70G C71U | -0.28 |
| U2G G6A C66U A70U C71U | -0.0405 |
| U2G G6U A43C C46U C66U A69G A70U C71U | -0.4 |
| U2G G6A C27U A43C C66U A70G C71U | -0.29 |
| U2G G6U A43C A69G A70U C71U | -0.433 |
| U2G G6A C27U A43C C46U C66U A69G A70G C71U | -0.289 |
| U2G G6A C27U A43C C66U A70U | -0.0534 |
| U2G G6A C27U A43C C66U A70G | -0.223 |
| U2G G6A C27U A43C C66A A69G A70U C71U | -0.548 |
| U2G G6U A43C C46U C66A A70U | -0.00113 |
| U2G G6U A43C C46U C66A A70G | -0.251 |
| U2G G6A C66A A69G A70U C71U | -0.31 |

| Variant | yeast fitness (ln) |
| --- | --- |
| U2G G6A C46U C66U A70U C71U | -0.0272 |
| U2G G6A C46U A70G C71U | -0.144 |
| U2G G6A C66U A70U | 0.001 |
| U2G G6A C66U A70G | -0.0683 |
| U2G G6A C46U C66U A69G A70U C71U | -0.385 |
| U2G G6A A43C C46U A69G A70G C71U | -0.226 |
| U2G G6U A43C C46U C66U A69G C71U | -0.487 |
| U2G G6A A43C C46U C66A | -0.141 |
| U2G G6A A43C C46U C66U | -0.147 |
| U2G G6A A43C C46U C66U A69G A70U C71U | -0.379 |
| U2G G6A C46U C66A A70G C71U | -0.148 |
| U2G G6A C27U C71U | -0.156 |
| U2G G6A C27U A69G A70G C71U | -0.245 |
| U2G G6A C27U A43C C66A A70U | -0.176 |
| U2G G6A C27U A43C C66A A70G | -0.195 |
| U2G G6A C27U C46U C66A A70U C71U | -0.167 |
| U2G G6A C27U A43C C46U A69G A70U | -0.159 |
| U2G G6A C27U A43C C46U A69G A70G | -0.183 |
| U2G G6U A43C C46U C66U A69G A70G | -0.267 |
| U2G G6U A43C C46U C66U A69G A70U | -0.286 |
| U2G G6A C27U A43C C66A A70U C71U | -0.473 |
| U2G G6A C66U A69G A70U C71U | -0.641 |
| U2G G6A C46U C66U A70U | -0.000351 |
| U2G G6A C46U C66U A70G | -0.0322 |

| Variant | yeast fitness (ln) |
| --- | --- |
| U2G C66U C71U | -0.181 |
| U2G G6A C27U A43C C66U C71U | -0.373 |
| U2G G6A C27U A43C C46U C66A C71U | -0.283 |
| U2G G6A C27U A43C C46U C71U | -0.134 |
| U2G G6A C27U C46U C66U | -0.206 |
| U2G G6A C27U C46U C66A | -0.0567 |
| U2G G6U A43C C66A | -0.122 |
| U2G G6A C27U C46U C66A A69G A70G C71U | -0.251 |
| U2G G6A C66A A70U | -0.178 |
| U2G G6A C66A A70G | -0.0981 |
| U2G G6U A43C C46U C66A C71U | -0.154 |
| U2G G6A A43C C46U C66A C71U | -0.153 |
| U2G G6A A43C C46U A70G | -0.148 |
| U2G G6A A43C C46U A70U | -0.261 |
| U2G C66U A70U C71U | -0.543 |
| U2G C66U A70G C71U | -0.121 |
| U2G G6A C27U C66A C71U | -0.216 |
| U2G G6A C46U C66U C71U | -0.082 |
| U2G C71U | -0.0549 |
| U2G G6A C27U C46U C66A A69G C71U | -0.325 |
| U2G G6A A43C C46U C66A A70U C71U | -0.227 |
| U2G G6A A43C C66A A70G | -0.187 |
| U2G G6A A43C C66A A70U | -0.12 |
| U2G G6A C27U C66A A70G C71U | -0.149 |

| Variant | yeast fitness (ln) |
| --- | --- |
| U2G G6A A43C C46U C66A A70G C71U | -0.139 |
| U2G G6A C46U A69G | -0.183 |
| U2G G6U A43C C66A C71U | -0.324 |
| U2G G6A C46U C66U A69G C71U | -0.155 |
| U2G G6A C27U C66U A70U | -0.0165 |
| U2G G6A C27U C66U A70G | -0.227 |
| U2G C66U A70U | -0.00968 |
| U2G C66U A70G | -0.0789 |
| U2G G6A A43C C46U C66A A69G A70G C71U | -0.212 |
| U2G G6A C27U A43C C66A A69G A70G C71U | -0.366 |
| U2G G6A C27U A43C A69G A70G C71U | -0.176 |
| U2G G6U A43C C46U C66U A70U C71U | -0.22 |
| U2G G6A A43C C46U A69G C71U | -0.206 |
| U2G G6A C27U A43C C46U C66U A69G A70U | -0.292 |
| U2G G6A C27U A43C C46U C66U A69G A70G | -0.23 |
| U2G G6A A43C C66U A69G C71U | -0.284 |
| U2G G6U A43C A70U | -0.151 |
| U2G G6U A43C A70G | -0.173 |
| U2G G6A C27U A43C C66U | -0.113 |
| U2G G6A C27U A43C C66A | -0.237 |
| U2G G6A C27U C46U C66U A70U | -0.01 |
| U2G G6A C27U C46U C66U A70G | -0.364 |
| U2G G6A A43C C71U | -0.195 |
| U2G G6A C27U A43C C46U C66A A70U C71U | -0.331 |

| Variant | yeast fitness (ln) |
| --- | --- |
| U2G G6A C46U A69G C71U | -0.124 |
| U2G G6A A43C A70U | -0.14 |
| U2G G6A A43C A70G | -0.0939 |
| U2G G6U A43C C46U C66A A69G A70G C71U | -0.228 |
| U2G C66U A69G C71U | -0.213 |
| U2G G6U A43C A70G C71U | -0.282 |
| U2G G6A C27U C46U C66U A69G A70G C71U | -0.216 |
| U2G G6A C27U C66U A69G | -0.193 |
| U2G G6U A43C C46U | -0.106 |
| U2G G6A C27U A43C C46U C66A A69G A70G C71U | -0.252 |
| U2G G6A A69G A70U C71U | -0.264 |
| U2G G6A C27U A43C C46U C66U A70U C71U | -0.598 |
| U2G G6U A43C C46U C66A A69G A70U C71U | -0.313 |
| U2G G6U A43C C46U C66A A70U C71U | -0.135 |
| U2G G6A C66U A69G A70U | -0.00753 |
| U2G G6A C66U A69G A70G | -0.448 |
| U2G G6A A43C A69G A70G C71U | -0.233 |
| U2G G6U A43C C66A A69G A70G | -0.256 |
| U2G G6U A43C C66A A69G A70U | -0.185 |
| U2G G6A C27U A43C C46U C66A A70G C71U | -0.19 |
| U2G G6A C27U C46U C66U A69G A70U | -0.0313 |
| U2G G6A C27U C46U C66U A69G A70G | -0.199 |
| U2G G6A C27U A43C C46U A70U C71U | -0.176 |
| U2G G6A C27U A69G A70U C71U | -0.383 |

| Variant | yeast fitness (ln) |
| --- | --- |
| U2G G6A C46U A69G A70G C71U | -0.154 |
| U2G G6U A43C C46U C66U A69G A70G C71U | -0.348 |
| U2G G6A C27U C46U C66U A70U C71U | -0.158 |
| U2G G6A C27U A43C C66A A69G A70G | -0.368 |
| U2G G6A C27U A43C C66A A69G A70U | -0.301 |
| U2G G6A C46U C66A A70U | -0.059 |
| U2G G6A C46U C66A A70G | -0.056 |
| U2G G6U A43C | -0.129 |
| U2G G6A C46U A70U | 0.00257 |
| U2G G6A C46U A70G | -0.0796 |
| U2G G6A A69G A70G C71U | -0.181 |
| U2G G6A C27U C46U A69G A70U C71U | -0.368 |
| U2G G6A A70G C71U | -0.142 |
| U2G G6A C66A C71U | -0.139 |
| U2G G6A A70U C71U | -0.107 |
| U2G G6U A43C C46U A70U C71U | -0.168 |
| U2G G6A C27U A43C C46U A69G A70G C71U | -0.297 |
| U2G G6U A43C C46U C66A A70G C71U | -0.174 |
| U2G G6A A43C C46U A70G C71U | -0.209 |
| U2G G6A C27U A70U C71U | -0.144 |
| U2G G6A A43C C66U | -0.0762 |
| U2G G6U A69G | -0.176 |
| U2G G6A C46U C66A A69G A70U C71U | -0.382 |
